What was measured:
IgG = conditions: read-out: binding constant for IgG; ref [20]; cited from earlier work
humans = conditions: very low doses; idiosyncratic thrombocytopenia purpura; ref [13]; cited from earlier work
[1] = Congo red absorbance / fibrillization; type: physicochemical; conditions: EAK: upon exposure to high ionic strengths
Method in brief: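 Congo red (1×, diluted from 10X stock in PBS) incubated with peptide for at least 1 h. Absorbance scanned across 400–600 nm on a microplate reader with 0 ms settle time. Peak position and shift read from spectra, with repeat scans over time.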

[2] = target: fluorescein-labeled rabbit polyclonal IgG (Oryctolagus cuniculus, UniProt P01870); test: Microplate-based titration of IgG against Z15_EAK/EAK coacervate; type: binding; conditions: constant concentration of EAK; data not shown
fluorescein-labeled rabbit polyclonal IgG, sequence (P01870 101-323 limits assumed): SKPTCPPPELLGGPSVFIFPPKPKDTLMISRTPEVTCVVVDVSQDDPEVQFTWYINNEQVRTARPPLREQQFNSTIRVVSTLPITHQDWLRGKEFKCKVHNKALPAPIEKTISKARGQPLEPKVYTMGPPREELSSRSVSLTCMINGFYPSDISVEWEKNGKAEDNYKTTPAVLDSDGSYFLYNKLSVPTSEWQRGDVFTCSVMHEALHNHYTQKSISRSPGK

IgG^800 = test: In vivo IgG^800 retention in mouse footpads; parameters: species or system C57BL/6 mice
Method in brief: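 Female C57BL/6 mice, 8–12 weeks old, under isoflurane (5% induction, 3% maintenance). Fluorescent IgG800 premixed with peptide coacervate or EAK was injected subcutaneously into one footpad (28G needle) without hair removal. Imaged before injection and every two days with near-infrared imaging at 255 μm resolution. Injection-site ROI was normalized to a non-injected background ROI; the 5-min signal was set as 100% (0.065 μg/μl). Ex vivo scans were taken at 800 channel.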

[3] = system: CD8 T cells from humans exposed to the human polyomavirus 2 protein; conditions: T cells of patients exposed to the virus; HLA-A*0201; ref [35]; cited from earlier work

SpA: 42-kDa protein consisting of five homologous Fc-binding domains (E, D, A, B and C)
Kd (IgG): ~20 nM

PRTX-100: Highly purified SpA developed as a therapeutic for idiosyncratic thrombocytopenia purpura
safety in phase-I clinical trials (humans): safe

AEAEAKAKAEAEAKAK
fibril formation kinetics [1]: almost instantaneously
affinity constants of IgG titrated against EAK [2]: ambiguous affinity constants
IgG^800 retained in footpad (IgG^800; after 4 days, 5 min signal = 100%): 8%
antibody in draining lymph node (IgG^800; footpad injection, day 28): found in the draining lymph node

RIPLPNLNEDLTCGN
T cell recall in vitro [3]: recalled in vitro

From paper PMC6410374 (Biomaterials science, 2019)
